“And” between values parts separate entries of the source, which are not always exact repeats. Equal entries are not always repeated. “Also recorded” adds a separate entry of the source. Structures can show the parent of a compound that is named as a salt. Where two headings read alike, the source gives them in different places.
What was measured:
[1] = Pharmacokinetics of S2227 and M179 hydrochloride in mice; type: in vivo, male CD-1 mice; details: for AUC(0-t): male, CD-1, mouse, plasma, po
Outline: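 Two groups of 28 male Crl:CD-1(ICR) mice were gavaged with a 1% methylcellulose suspension of either parent (30 mg/kg) or the equimolar secondary amine hydrochloride (20 mg/kg). Blood was taken by cardiac puncture from 4 mice/group/time point at about 15 and 30 min and 1, 2, 4, 8 and 24 h. Plasma levels of parent and metabolites gave Cmax and AUClast.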

[2] = test system: bone marrow polychromatic erythrocytes; test: In vivo micronucleus assay, bone marrow PCEs; parameters: species or system CD-1 mice; details: for Mortality: dose range finding
Outline: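 Crl:CD-1(ICR) mice were gavaged for three consecutive days in 1% methylcellulose at 10 mL/kg. Dose-range phases used 3/sex/group: parent at 500–2000 mg/kg, amine salt at 125–2000 mg/kg/day. Definitive phases used 6/sex (parent) or 5/sex (amine), with MMS 40 mg/kg/day as positive control. Micronuclei were scored in 2000 bone marrow PCEs per animal, and the PCE/total erythrocyte ratio was used for cytotoxicity.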

[3] = In vitro metabolism in liver microsomes; type: in vitro ADME, Gottingen pig; details: Pig (10 min), positive ionization
[4] = In vitro metabolism in liver microsomes; type: in vitro ADME; details: Dog (60 min), positive ionization
[5] = In vitro metabolism in liver microsomes; type: in vitro ADME; details: Human (60 min), positive ionization
[6] = In vitro metabolism in liver microsomes; type: in vitro ADME, Sprague-Dawley rat; details: Rat (20 min), positive ionization
[7] = Pharmacokinetics after single iv or oral S2227 in dogs; type: in vivo, beagle dogs; details: for AUC0-last ratio M179/S2227 / AUC0-last/dose: Dog (M); for AUC(0-t) / Cmax / Tmax / half-life: male, beagle, dog; for AUC(0-t) / Cmax / Tmax / half-life / AUC0-last/dose: plasma
[8] = test system: S. typhimurium strains TA98, TA100, TA1535, TA1537 and E. coli strain WP2 uvrA; test: Bacterial reverse mutation test; type: cell-based; details: 50-5000 μg/plate, initial and confirmatory plate incorporation, ±S9
Outline: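 OECD 471 design, run with and without Aroclor 1254-induced male Sprague-Dawley rat liver S9 (9000 × g fraction). The parent compound was tested by plate incorporation and pre-incubation at 63–1000 µg/plate. The secondary amine hydrolysis product (hydrochloride) was tested by plate incorporation only, in an initial toxicity-mutation phase and a confirmatory phase, at nominal 50–5000 µg/plate. Positive and vehicle controls ran concurrently.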

liver cells = test: In vivo alkaline comet assay, liver; parameters: species or system CD-1 mice; details: males: 125, 250, 500 mg/kg bw; females: 250, 500, 1000 mg/kg bw (oral)
Outline: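 Run on the same Crl:CD-1(ICR) mice as the micronucleus study, 5/sex/group. Animals received the salt of the secondary amine hydrolysis product by oral gavage for three consecutive days, with 1% methylcellulose as vehicle control. Liver cells were analysed by alkaline single-cell gel electrophoresis, scoring % tail DNA and counting "clouds" (hedgehogs) against vehicle controls.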

[9] = test system: human peripheral blood lymphocytes (HPBL); test: In vitro chromosome aberration test
[10] = Pharmacokinetics after single iv or oral S2227 in rats; type: in vivo, Sprague-Dawley rats; details: for AUC(0-t) / Cmax / Tmax / half-life: Sprague-Dawley, rat; for AUC(0-t) / Cmax / Tmax / half-life / AUC0-last/dose: plasma
Outline: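 IV dosing: 4 male and 4 female Sprague-Dawley rats given a 1 mg/kg bolus in PEG 400, with blood sampled at about 0, 2, 5, 10 and 30 min and 1, 2, 4 and 8 h. Oral dosing: 4/sex/group gavaged at 10, 30 or 100 mg/kg in 1% methylcellulose, with blood sampled at about 0, 15 and 30 min and 1, 2, 4, 8 and 24 h. Plasma was assayed for parent and metabolites.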

CYP2C19 = CYP2C19 (Homo sapiens, UniProt P33261); details: 10 μM, spectrofluorimetric substrates; ref Arthur, unpublished results; cited from earlier work
Sequence of CYP2C19 (P33261 whole entry): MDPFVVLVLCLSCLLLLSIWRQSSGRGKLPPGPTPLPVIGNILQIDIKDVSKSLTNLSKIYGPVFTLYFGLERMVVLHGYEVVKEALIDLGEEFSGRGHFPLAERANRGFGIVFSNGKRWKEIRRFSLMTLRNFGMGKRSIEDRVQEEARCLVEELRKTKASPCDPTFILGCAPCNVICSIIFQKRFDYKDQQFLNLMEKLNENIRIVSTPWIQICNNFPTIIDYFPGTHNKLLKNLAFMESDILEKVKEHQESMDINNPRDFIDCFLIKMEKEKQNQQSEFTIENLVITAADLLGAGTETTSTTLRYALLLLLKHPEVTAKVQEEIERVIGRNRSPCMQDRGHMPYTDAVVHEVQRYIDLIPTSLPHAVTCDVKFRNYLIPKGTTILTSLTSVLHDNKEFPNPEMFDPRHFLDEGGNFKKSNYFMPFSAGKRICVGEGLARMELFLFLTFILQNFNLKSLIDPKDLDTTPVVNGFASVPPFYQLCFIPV

[11] = 28-day and 22-week rat and 28-day dog studies; cited from earlier work
[12] = ref Chi, unpublished results, cited from earlier work

c1csc(CNc2cc[nH]n2)c1 [M179 hydrochloride salt, N-(2-thienylmethyl)-1H-pyrazol-3-amine]
fold higher exposure of M179 in plasma than after an equimolar dose of S2227 ([1]; oral, mice): 158 fold
Mortality ([2]; females, 2000 mg/kg): 3/3
Mortality ([2]; males, 1000 mg/kg/day): 2/3
Mortality ([2]; males, 2000 mg/kg): 3/3

c1csc(CNc2cc[nH]n2)c1 [M179, N-(2-thienylmethyl)-1H-pyrazol-3-amine]
relative EIC peak area (%) compared to S2227 peak area at T = 0 min [3]: 37.29%
relative EIC peak area (%) compared to S2227 peak area at T = 0 min [4]: 10.26%
relative EIC peak area (%) compared to S2227 peak area at T = 0 min [5]: 0.91%
AUC(0-t) ([1]; 20 mg/kg): 4370 ng·h/mL
AUC(0-t) ([1]; 30 mg/kg): 27.6 ng·h/mL
relative EIC peak area (%) compared to S2227 peak area at T = 0 min [6]: 6.47%
AUC0-last ratio M179/S2227 ([7]; S2227 iv 1.0 mg/kg): 0.007
AUC0-last ratio M179/S2227 ([7]; S2227 oral gavage 10 mg/kg): 0.187
AUC0-last ratio M179/S2227 ([7]; S2227 oral gavage 30 mg/kg): 0.139
AUC0-last ratio M179/S2227 ([7]; S2227 oral gavage 100 mg/kg): 0.243
AUC(0-t) ([7]; iv, 1 mg/kg): 6.63 ± 0.9 ng·h/mL
Cmax ([7]; iv, 1 mg/kg): 5.2 ± 0.9 ng/mL
Tmax ([7]; iv, 1 mg/kg): 0.5 h
half-life ([7]; iv, 1 mg/kg): 1.1 h
AUC(0-t) ([7]; po, 10 mg/kg): 22.2 ± 8.78 ng·h/mL
Cmax ([7]; po, 10 mg/kg): 10.2 ± 4.84 ng/mL
Tmax ([7]; po, 10 mg/kg): 4.67 h
half-life ([7]; po, 10 mg/kg): 4.77 h
AUC(0-t) ([7]; po, 30 mg/kg): 31 ± 15.4 ng·h/mL
Cmax ([7]; po, 30 mg/kg): 6.81 ± 2.15 ng/mL
Tmax ([7]; po, 30 mg/kg): 1 h
half-life ([7]; po, 30 mg/kg): 2.27 h
AUC(0-t) ([7]; po, 100 mg/kg): 171 ± 144 ng·h/mL
Cmax ([7]; po, 100 mg/kg): 129 nM and 23.1 ng/mL
Tmax ([7]; po, 100 mg/kg): 10 h
half-life ([7]; po, 100 mg/kg): 4.69 h
AUC0-last/dose ([7]; dosed S2227 iv 1.0 mg/kg): 6.63 ng·h/mL/mg/kg
AUC0-last/dose ([7]; dosed S2227 oral gavage 10 mg/kg): 2.22 ng·h/mL/mg/kg
AUC0-last/dose ([7]; dosed S2227 oral gavage 30 mg/kg): 1.03 ng·h/mL/mg/kg
AUC0-last/dose ([7]; dosed S2227 oral gavage 100 mg/kg): 1.71 ng·h/mL/mg/kg
Reverse mutation (in vitro) [8]: not mutagenic; also recorded: Negative
DNA damage (in vivo), liver Comet assay (liver cells): negative (non-DNA damaging); also recorded: Negative
Chromosome aberration (in vitro) ([9]; 280-2160 μg/mL 4 h -S9, 100-1840 μg/mL 4 h +S9, 25-280 μg/mL 20 h -S9): Positive (4 h,⿿S9)
induction of structural aberrations ([9]; S9-activated test system): negative
induction of numerical aberrations ([9]; non-activated and S9-activated test systems): negative
induction of structural aberrations ([9]; non-activated test system): positive
AUC0-last ratio M179/S2227 ([10]; S2227 iv 1.0 mg/kg, Rat (F)): 0.042
AUC0-last ratio M179/S2227 ([10]; S2227 iv 1.0 mg/kg, Rat (M)): 0.040
AUC0-last ratio M179/S2227 ([10]; S2227 oral gavage 10 mg/kg, Rat (F)): 48.9
AUC0-last ratio M179/S2227 ([10]; S2227 oral gavage 10 mg/kg, Rat (M)): 155
AUC0-last ratio M179/S2227 ([10]; S2227 oral gavage 30 mg/kg, Rat (F)): 86.2
AUC0-last ratio M179/S2227 ([10]; S2227 oral gavage 30 mg/kg, Rat (M)): 98.6
AUC0-last ratio M179/S2227 ([10]; S2227 oral gavage 100 mg/kg, Rat (F)): 38.1
AUC0-last ratio M179/S2227 ([10]; S2227 oral gavage 100 mg/kg, Rat (M)): 69.9
AUC(0-t) ([10]; female, iv, 1 mg/kg): 12.6 ± 5.02 ng·h/mL
Cmax ([10]; female, iv, 1 mg/kg): 14 ± 4.84 ng/mL
Tmax ([10]; female, iv, 1 mg/kg): 0.13 h
half-life ([10]; female, iv, 1 mg/kg): 0.82 h
AUC(0-t) ([10]; female, po, 10 mg/kg): 384 ± 267 ng·h/mL
Cmax ([10]; female, po, 10 mg/kg): 407 ± 289 ng/mL
Tmax ([10]; female, po, 10 mg/kg): 0.44 h
half-life ([10]; female, po, 10 mg/kg): 1.02 h
AUC(0-t) ([10]; female, po, 30 mg/kg): 2510 ± 1700 ng·h/mL
Cmax ([10]; female, po, 30 mg/kg): 1540 ± 1050 ng/mL
Tmax ([10]; female, po, 30 mg/kg): 0.75 h
half-life ([10]; female, po, 30 mg/kg): 1.06 h
AUC(0-t) ([10]; female, po, 100 mg/kg): 5980 ± 745 ng·h/mL
Cmax ([10]; female, po, 100 mg/kg): 1770 ± 457 ng/mL
Tmax ([10]; female, po, 100 mg/kg): 0.83 h
half-life ([10]; female, po, 100 mg/kg): 1.84 h
AUC(0-t) ([10]; male, iv, 1 mg/kg): 8.78 ± 1.97 ng·h/mL
Cmax ([10]; male, iv, 1 mg/kg): 15.1 ± 3.23 ng/mL
Tmax ([10]; male, iv, 1 mg/kg): 0.11 h
half-life ([10]; male, iv, 1 mg/kg): 0.28 h
AUC(0-t) ([10]; male, po, 10 mg/kg): 254 ± 102 ng·h/mL
Cmax ([10]; male, po, 10 mg/kg): 189 ± 94.5 ng/mL
Tmax ([10]; male, po, 10 mg/kg): 0.5 h
half-life ([10]; male, po, 10 mg/kg): 1.12 h
AUC(0-t) ([10]; male, po, 30 mg/kg): 614 ± 201 ng·h/mL
Cmax ([10]; male, po, 30 mg/kg): 290 ± 115 ng/mL
Tmax ([10]; male, po, 30 mg/kg): 0.75 h
half-life ([10]; male, po, 30 mg/kg): 1.29 h
AUC(0-t) ([10]; male, po, 100 mg/kg): 3500 ± 813 ng·h/mL
Cmax ([10]; male, po, 100 mg/kg): 5.64 µM and 1010 ng/mL
Tmax ([10]; male, po, 100 mg/kg): 1.13 h
half-life ([10]; male, po, 100 mg/kg): 1.83 h
AUC0-last/dose ([10]; dosed S2227 iv 1.0 mg/kg, Rat (F)): 12.6 ng·h/mL/mg/kg
AUC0-last/dose ([10]; dosed S2227 iv 1.0 mg/kg, Rat (M)): 8.78 ng·h/mL/mg/kg
AUC0-last/dose ([10]; dosed S2227 oral gavage 10 mg/kg, Rat (F)): 38.4 ng·h/mL/mg/kg
AUC0-last/dose ([10]; dosed S2227 oral gavage 10 mg/kg, Rat (M)): 25.4 ng·h/mL/mg/kg
AUC0-last/dose ([10]; dosed S2227 oral gavage 30 mg/kg, Rat (F)): 83.7 ng·h/mL/mg/kg
AUC0-last/dose ([10]; dosed S2227 oral gavage 30 mg/kg, Rat (M)): 20.5 ng·h/mL/mg/kg
AUC0-last/dose ([10]; dosed S2227 oral gavage 100 mg/kg, Rat (F)): 59.8 ng·h/mL/mg/kg
AUC0-last/dose ([10]; dosed S2227 oral gavage 100 mg/kg, Rat (M)): 35.0 ng·h/mL/mg/kg
Micronucleus formation (in vivo) ([2]; males: 125, 250, 500 mg/kg bw, females: 250, 500, 1000 mg/kg bw (oral)): did not induce micronuclei; also recorded: Negative

CCNC(=O)C1CC(C)CCC1C(C)C (centres unmarked) [FEMA 3455, N-ethyl-p-menthane-3-carboxamide]
% inhibition of CYP2C19 (CYP2C19): 74%
NOEL [11]: 8 mg/kg/day

CCN(Cc1cccs1)C(=O)COc1ccc(C)cc1 [S5031, 2-(4-methylphenoxy)-N-ethyl-N-(2-thienylmethyl) acetamide]
AUC0-8h ratio (acid/amine) ([12]; jugular vein (JV)): 23.0
AUC0-8h ratio (amide/acid) ([12]; jugular vein (JV)): 0.013
AUC0-8h ratio (acid/amine) ([12]; portal vein (PV)): 13.3
AUC0-8h ratio (amide/acid) ([12]; portal vein (PV)): 0.52

— article PMC5598389 (Toxicology Reports, 2015)
